Ten compounds from ChEMBL document CHEMBL1136016, “Synthesis, biological activity, and molecular modeling investigation of new pyrazolo[4,3-e]-1,2,4-triazolo[1,5-c]pyrimidine derivatives as human A(3) adenosine receptor antagonists” (J Med Chem, 2002) can be followed below.

The structures appear in SMILES notation.

For assay [1], the target named is Adenosine receptors; A2b & A3 (Homo sapiens) (UniProt P29275+P0DMS8). Nature of the assay: Selectivity ratio (h2B/hA3). In kind it is protein assay.
Assay [2] addresses Adenosine receptors; A1 & A3 (Homo sapiens) (UniProt P30542+P0DMS8). Nature of the assay: Selectivity ratio (hA1/hA3). In kind it is protein assay.
The target of assay [3] is T1, Adenosine receptor A3 (Homo sapiens, UniProt P0DMS8).
T1 sequence (P0DMS8 whole entry): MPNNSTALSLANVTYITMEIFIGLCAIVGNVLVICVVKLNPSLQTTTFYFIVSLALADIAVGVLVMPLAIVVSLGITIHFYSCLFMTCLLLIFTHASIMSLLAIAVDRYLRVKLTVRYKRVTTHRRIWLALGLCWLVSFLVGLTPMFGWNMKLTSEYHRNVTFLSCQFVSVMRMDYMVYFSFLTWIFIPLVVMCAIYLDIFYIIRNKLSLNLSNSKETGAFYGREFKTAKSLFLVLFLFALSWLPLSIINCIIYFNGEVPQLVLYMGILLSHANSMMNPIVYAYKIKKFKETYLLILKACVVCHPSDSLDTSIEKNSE
Put plainly: biochemical.

In assay [4] the target is T2, Adenosine receptor A2b (Homo sapiens, UniProt P29275).
T2 sequence (P29275 whole entry): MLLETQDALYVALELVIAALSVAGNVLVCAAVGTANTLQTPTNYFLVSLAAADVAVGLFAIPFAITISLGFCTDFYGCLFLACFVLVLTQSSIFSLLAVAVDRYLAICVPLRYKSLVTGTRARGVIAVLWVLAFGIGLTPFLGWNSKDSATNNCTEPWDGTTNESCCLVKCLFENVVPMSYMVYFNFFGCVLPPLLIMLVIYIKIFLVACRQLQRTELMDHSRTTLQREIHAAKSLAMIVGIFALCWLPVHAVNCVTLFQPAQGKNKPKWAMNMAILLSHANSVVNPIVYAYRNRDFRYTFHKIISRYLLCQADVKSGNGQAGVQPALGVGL
Put plainly: Displacement of [3H]DPCPX from human Adenosine A2B receptor expressed in HEK293 cells; range 140-186. In kind it is cell-based. In a few lines:
(§1)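 Membranes from HEK-293 cells with human recombinant A2B receptor. Incubation 60 min at 25 °C in 50 mM Tris HCl, 10 mM MgCl2, 1 mM EDTA, 0.1 mM benzamidine, pH 7.4, with 2 IU/mL adenosine deaminase and 40 nM [3H]DPCPX. At least six to eight test concentrations. Nonspecific binding defined with NECA. n = 3-6.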
For orientation: Loss of bound radioactivity is the signal in a displacement assay; it reports binding, not function.

The target in assay [5] is T3, Adenosine receptor A1 (Homo sapiens, UniProt P30542).
T3 sequence (P30542 whole entry): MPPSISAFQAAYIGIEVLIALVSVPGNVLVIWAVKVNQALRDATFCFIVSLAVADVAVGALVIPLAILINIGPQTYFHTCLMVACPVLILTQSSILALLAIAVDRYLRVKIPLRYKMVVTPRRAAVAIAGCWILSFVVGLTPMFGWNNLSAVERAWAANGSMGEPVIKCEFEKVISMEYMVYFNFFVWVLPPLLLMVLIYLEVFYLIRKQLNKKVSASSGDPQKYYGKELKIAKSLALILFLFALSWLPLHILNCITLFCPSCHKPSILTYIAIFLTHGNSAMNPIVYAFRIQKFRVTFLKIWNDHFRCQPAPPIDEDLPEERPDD
Put plainly: Displacement of [3H]DPCPX from human Adenosine A1 receptor expressed in CHO cells; range 294-480. In kind it is cell-based.

Assay [6] addresses T4, Adenosine receptor A2a (Homo sapiens, UniProt P29274). Put plainly: Displacement of [3H]SCH-58261 from human Adenosine A2A receptor expressed in HEK293 cells; range 34-50. In kind it is cell-based.
Assay [7] concerns the target T4, Adenosine receptor A2a. Put plainly: Displacement of [3H]SCH-58261 from human Adenosine A2A receptor expressed in CHO cells. In kind it is cell-based. The gist of the method:
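Membranes from CHO cells expressing the human receptor (50 µg protein) with [3H]SCH58261 and six to eight competitor concentrations. Incubated 60 min at 25 °C. Nonspecific binding was set with NECA.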

Assay [8] has as its target T3, Adenosine receptor A1. Nature of the assay: Displacement of [3H]DPCPX from human Adenosine A1 receptor expressed in CHO cells. In kind it is cell-based. The gist of the method: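 Human recombinant A1 receptor in CHO cell membranes, resuspended in 50 mM Tris HCl pH 7.4. Displacement run 120 min at 25 °C with 1 nM [3H]DPCPX, 50 µg protein per assay, and at least six to eight test concentrations. Nonspecific binding defined with CHA. Bound and free separated on glass-fiber filters; filter radioactivity counted. n = 3-6.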

Assay [9] deals with T2, Adenosine receptor A2b. Nature of the assay: Displacement of [3H]DPCPX binding at human Adenosine A2B receptor expressed in HEK293 cells. In kind it is cell-based. In a few lines: as §1
Assay [10] has as its target T1, Adenosine receptor A3. Nature of the assay: Displacement of […] from human Adenosine A3 receptor expressed in CHO cells. In kind it is cell-based. The gist of the method: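 Membranes of CHO cells stably expressing human A3 receptor (50 µg protein/assay), incubated in duplicate with 1 nM [3H]MRE3008-F20 in 50 mM Tris HCl, 10 mM MgCl2 (pH 7.4) and six to eight ligand concentrations, 120 min at 4 °C. Nonspecific binding was set with 1 µM MRE3008-F20. Separation was by GF/B filtration and scintillation counting; n = 3-6.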

Assay [11] addresses T1, Adenosine receptor A3. Nature of the assay: Inhibition of IB-MECA agonist-mediated cAMP production in membranes of CHO cells expressing human Adenosine A3 receptor. In kind it is functional, cell-based. The gist of the method:
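Human A3-CHO membranes (in 50 mM Tris HCl, 10 mM MgCl2, 1 mM EDTA, pH 7.4) were preincubated for 10 min at 37 °C with 5 µM GTP, 0.5 mM Ro 20-1724 and 2.0 IU/mL adenosine deaminase. IB-MECA (100 nM) or antagonist was then added with 1 mM ATP and forskolin for 10 min. The reaction was stopped by 2 min boiling. cAMP was measured by [3H]cAMP competitive protein binding using beef adrenal binding protein, 150 min at 4 °C.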
(In general: Cyclic AMP is a second messenger, typically raised through Gs and lowered through Gi signalling.)

The target of assay [12] is T1, Adenosine receptor A3. Nature of the assay: Displacement of [3H]MRE3008-F20 from human Adenosine A3 receptor expressed in HEK cells; range 2.0-3.1. In kind it is cell-based, HEK293.
Assay [13] addresses T3, Adenosine receptor A1. Put plainly: Displacement of [3H]DPCPX from human Adenosine A1 receptor expressed in CHO cells; range 552-676. In kind it is cell-based. In a few lines: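 Competition binding on membranes of CHO cells stably expressing human A1 receptor, resuspended in 50 mM Tris HCl pH 7.4. Incubation 120 min at 25 °C with 1 nM [3H]DPCPX, 50 µg protein per assay and at least six to eight test concentrations. CHA defined nonspecific binding. Bound ligand separated on glass-fibre filters and counted; n = 3-6.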

In assay [14] the target is T2, Adenosine receptor A2b. Nature of the assay: Displacement of [3H]DPCPX from human Adenosine A2B receptor expressed in HEK293 cells; range 25-40. In kind it is cell-based. In a few lines: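 HEK-293 membranes expressing the human receptor were incubated 60 min at 25 °C. Six to eight test concentrations were used. Nonspecific binding was set with NECA. n = 3-6.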

Assay [15] concerns the target T4, Adenosine receptor A2a. Nature of the assay: Displacement of [3H]SCH-58261 from human Adenosine A2A receptor expressed in HEK293 cells; range 362-445. In kind it is cell-based.

T4 sequence (P29274 whole entry): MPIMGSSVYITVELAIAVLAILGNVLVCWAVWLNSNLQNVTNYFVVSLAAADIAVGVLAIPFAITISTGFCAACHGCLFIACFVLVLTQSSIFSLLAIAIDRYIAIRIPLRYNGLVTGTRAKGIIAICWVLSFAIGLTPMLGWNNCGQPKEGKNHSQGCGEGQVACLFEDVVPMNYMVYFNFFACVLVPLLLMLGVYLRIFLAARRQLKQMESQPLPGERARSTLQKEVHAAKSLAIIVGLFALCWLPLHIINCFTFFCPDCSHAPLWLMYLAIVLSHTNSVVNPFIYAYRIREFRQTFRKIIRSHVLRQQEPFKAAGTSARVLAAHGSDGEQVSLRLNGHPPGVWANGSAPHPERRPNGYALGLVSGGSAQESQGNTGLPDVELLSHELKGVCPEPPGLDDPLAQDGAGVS

Turning to `CCCn1cc2c(nc(NC(=O)Nc3ccc(F)cc3)n3nc(-c4ccco4)nc23)n1`, the values for the Ratio in assay [1] and in assay [2] were 555 and 1300, respectively. Also, the Ki in assay [3] was 0.29 nM; in assay [4], 161 nM; in [5] it was 376 nM; in assay [6], 42 nM.

As to `CCn1cc2c(nc(NC(=O)Nc3cccc(Cl)c3)n3nc(-c4ccco4)nc23)n1`, the Ratio is 93.7 in [1] and 155 in assay [2].

For `CCCn1cc2c(nc(NC(=O)Nc3cccc(Cl)c3)n3nc(-c4ccco4)nc23)n1`, the Ratio came out at 62.6 in assay [1] and 33 in [2].

On to `CCCCn1cc2c(nc(NC(=O)Nc3cccc(Cl)c3)n3nc(-c4ccco4)nc23)n1`, for which the Ratio is 116 in assay [1] and 408 in assay [2].

Take `CCn1cc2c(nc(NC(=O)Nc3ccc([N+](=O)[O-])cc3)n3nc(-c4ccco4)nc23)n1`: the Ki worked out at 614 nM in assay [7], 1130 nM in assay [8], 226 nM in [9] and 0.65 nM in assay [10]. For the same compound, the Ratio in [1] amounted to 348; in assay [2] it was 1740.

In the case of `CCCn1cc2c(nc(NC(=O)Nc3ccc([N+](=O)[O-])cc3)n3nc(-c4ccco4)nc23)n1`, the Ki stood at 1110 nM in assay [7], 1210 nM in assay [8], 305 nM in assay [9] and 0.81 nM in assay [10]. Also, the Ratio came to 377 in [1] and 1500 in [2].

Consider `CCCCn1cc2c(nc(NC(=O)Nc3ccc(OC)cc3)n3nc(-c4ccco4)nc23)n1`, for which the values for the Ratio in [1] and in assay [2] were 946 and 925, respectively.

Regarding `Cn1cc2c(nc(NC(=O)Nc3ccc([N+](=O)[O-])cc3)n3nc(-c4ccco4)nc23)n1`, the Ki turned out to be 695 nM in assay [7], 1110 nM in [8], 180 nM in assay [9] and 0.43 nM in [10]. The Ratio was 419 in assay [1] and 2590 in assay [2]. This compound had an IC50 in assay [11] of 5.5 nM.

For the compound `CCCn1cc2c(nc(NC(=O)Nc3ccc(Cl)c(Cl)c3)n3nc(-c4ccco4)nc23)n1`, the values for the Ratio in assay [1] and in assay [2] were 12 and 244, respectively. Also, the Ki was found to be 2.5 nM in assay [12], 611 nM in assay [13], 31 nM in assay [14] and 401 nM in assay [15].

For the compound `COc1ccc(NC(=O)Nc2nc3ccc(Cl)cc3c3nc(-c4ccco4)nn23)cc1`, the Ratio amounted to 158 in [1] and 43 in [2].

The Ki is the dissociation constant of the complex between target and ligand, obtained from inhibition or displacement. Higher therefore signals weaker binding. The IC50 is the concentration that gives 50% inhibition.
